According to ChEMBL document CHEMBL1255391, “Rates and mechanisms of resistance development in Mycobacterium tuberculosis to a novel diarylquinoline ATP synthase inhibitor” (2010):
≈ marks a conversion by molar mass, not a printed value.

Assays:
Type in all cases: functional
[1] = system: Mycobacterium tuberculosis; experiment: Antimicrobial activity against multidrug-resistant Mycobacterium tuberculosis isolate 1 expressing wild type atpE selected after 10 times MIC drug exposure
Summary of the method: (§1)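 Each resistant mutant clone (one colony picked per independent fluctuation culture selected on drug agar) is suspended in PBS, sonicated and applied by 96-pin replicator. Nonselective and rifampin control plates are included. Plates are read after 4 weeks; MIC is the lowest concentration with no visible growth.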

[2] = system: Mycobacterium tuberculosis; experiment: Antimicrobial activity against multidrug-resistant Mycobacterium tuberculosis H37Rv
[3] = system: Mycobacterium tuberculosis; experiment: Antimicrobial activity against multidrug-resistant Mycobacterium tuberculosis isolate 5 expressing wild type atpE selected after 10 times MIC drug exposure; summary of the method: as §1
[4] = system: Mycobacterium tuberculosis; experiment: Antimicrobial activity against multidrug-resistant Mycobacterium tuberculosis isolate 3 expressing wild type atpE and F0 operon selected after 30 times MIC drug exposure; summary of the method: as §1
[5] = system: Mycobacterium tuberculosis; experiment: Antimicrobial activity against drug-susceptible Mycobacterium tuberculosis isolate 6 expressing wild type atpE Ala63Pro mutant selected after 30 times MIC drug exposure; summary of the method: as §1
[6] = system: Mycobacterium tuberculosis; experiment: Antimicrobial activity against drug-susceptible Mycobacterium tuberculosis H37Rv expressing wild type atpE Ala63Pro mutant selected after 30 times MIC drug exposure; summary of the method: as §1
[7] = system: Mycobacterium tuberculosis; experiment: Antimicrobial activity against multidrug-resistant Mycobacterium tuberculosis isolate 5 expressing wild type atpE and F0 operon selected after 10 times MIC drug exposure; summary of the method: as §1
[8] = system: Mycobacterium tuberculosis; experiment: Antimicrobial activity against multidrug-resistant Mycobacterium tuberculosis isolate 5 expressing wild type atpE Ile66Met mutant selected after 30 times MIC drug exposure; summary of the method: as §1
[9] = system: Mycobacterium tuberculosis; experiment: Antimicrobial activity against multidrug-resistant Mycobacterium tuberculosis isolate 1 expressing atpE Glu61Asp mutant selected after 10 times MIC drug exposure; summary of the method: as §1
[10] = system: Mycobacterium tuberculosis; experiment: Antimicrobial activity against multidrug-resistant Mycobacterium tuberculosis isolate 2 expressing atpE Glu61Asp mutant selected after 10 times MIC drug exposure; summary of the method: as §1
[11] = system: Mycobacterium tuberculosis; experiment: Antimicrobial activity against multidrug-resistant Mycobacterium tuberculosis isolate 2 expressing atpE Ala28Val mutant selected after 10 times MIC drug exposure; summary of the method: as §1
[12] = system: Mycobacterium tuberculosis; experiment: Antimicrobial activity against drug-susceptible Mycobacterium tuberculosis isolate 4 expressing wild type atpE Glu61Asp mutant selected after 10 times MIC drug exposure; summary of the method: as §1
[13] = system: Mycobacterium tuberculosis; experiment: Antimicrobial activity against drug-susceptible Mycobacterium tuberculosis isolate 4 expressing wild type atpE Asp28Pro mutant selected after 10 times MIC drug exposure; summary of the method: as §1
[14] = system: Mycobacterium tuberculosis; experiment: Antimicrobial activity against multidrug-resistant Mycobacterium tuberculosis isolate 5 expressing wild type atpE Ala63Pro mutant selected after 10 times MIC drug exposure; summary of the method: as §1
[15] = system: Mycobacterium tuberculosis; experiment: Antimicrobial activity against drug-susceptible Mycobacterium tuberculosis isolate 6 expressing wild type atpE Glu61Asp mutant selected after 30 times MIC drug exposure; summary of the method: as §1
[16] = system: Mycobacterium tuberculosis; experiment: Antimicrobial activity against multidrug-resistant Mycobacterium tuberculosis isolate 3 expressing wild type atpE selected after 10 times MIC drug exposure; summary of the method: as §1
[17] = system: Mycobacterium tuberculosis; experiment: Antimicrobial activity against drug-susceptible Mycobacterium tuberculosis isolate 4 expressing wild type atpE Glu61Asp mutant selected after 30 times MIC drug exposure; summary of the method: as §1
[18] = system: Mycobacterium tuberculosis; experiment: Antimicrobial activity against multidrug-resistant Mycobacterium tuberculosis isolate 3 expressing wild type atpE and ATP synthase selected after 10 times MIC drug exposure; summary of the method: as §1
[19] = system: Mycobacterium tuberculosis; experiment: Antimicrobial activity against multidrug-resistant Mycobacterium tuberculosis isolate 3 expressing wild type atpE and F0 operon selected after 10 times MIC drug exposure; summary of the method: as §1
[20] = system: Mycobacterium tuberculosis; experiment: Antimicrobial activity against multidrug-resistant Mycobacterium tuberculosis isolate 2 expressing wild type atpE selected after 10 times MIC drug exposure; summary of the method: as §1
[21] = system: Mycobacterium tuberculosis; experiment: Antimicrobial activity against multidrug-resistant Mycobacterium tuberculosis isolate 1 expressing atpE Glu63Asp mutant selected after 30 times MIC drug exposure; summary of the method: as §1
[22] = system: Mycobacterium tuberculosis; experiment: Antimicrobial activity against multidrug-resistant Mycobacterium tuberculosis isolate 3 expressing wild type atpE selected after 30 times MIC drug exposure; summary of the method: as §1

Q: What does the source list for `COc1nc2ccc(Br)cc2cc1[C@@H](c1ccccc1)[C@@](O)(CCN(C)C)c1cccc2ccccc12` [BEDAQUILINE]?
A: MIC [1]: 0.12 µg/mL (≈ 0.216 µM); MIC [2]: 0.03 µg/mL (≈ 0.054 µM); MIC [3]: 0.12 µg/mL (≈ 0.216 µM); MIC [4]: 0.9 µg/mL (≈ 1.62 µM); MIC [5]: 0.9 mg/L (≈ 1.62 µM); MIC [6]: 3.84 mg/L (≈ 6.91 µM); MIC [7]: 0.48 µg/mL (≈ 0.864 µM); MIC [8]: 0.9 mg/L (≈ 1.62 µM); MIC [9]: 0.48 mg/L (≈ 0.864 µM); MIC [10]: 0.24 mg/L (≈ 0.432 µM); MIC [11]: 0.48 mg/L (≈ 0.864 µM); MIC [12]: 0.96 mg/L (≈ 1.73 µM); MIC [13]: 0.3 mg/L (≈ 0.54 µM); MIC [14]: 0.24 mg/L (≈ 0.432 µM); MIC [15]: 0.48 mg/L (≈ 0.864 µM); MIC [16]: 0.9 µg/mL (≈ 1.62 µM); MIC [17]: 0.48 mg/L (≈ 0.864 µM); MIC [18]: 0.9 µg/mL (≈ 1.62 µM); MIC [19]: 0.9 µg/mL (≈ 1.62 µM); MIC [20]: 0.12 µg/mL (≈ 0.216 µM); MIC [21]: 1.92 mg/L (≈ 3.46 µM); MIC [22]: 0.48 µg/mL (≈ 0.864 µM)
